# Assay results of several laboratories.
# Protocols differ between the studies behind these lines.
# CDK17 with cyclin Y: Cyclin-dependent kinase 17, with cyclin Y (CDK17, Homo sapiens, UniProt Q00537)
# CDK17: Cyclin-dependent kinase 17 (CDK17, Homo sapiens, UniProt Q00537)
Structure (SMILES),target,observed,action,technique,tested at,endpoint,result
CC(C)S(=O)(=O)c1ccc2nccc(Nc3ccc4sc(C5CCCC5)nc4c3)c2c1,CDK17 with cyclin Y,enzyme activity,inhibitor,,1 µM,activity vs control,111%
C[C@H]1CC[C@H](n2c3cnccc3c3cnc(Nc4ccc5c(n4)CCN(C(=O)CO)C5)nc32)CC1,CDK17,binding,,competition with immobilised ligand,1 µM,remaining binding,24%
COc1ccc2oc(-c3ccc4nc(N)oc4c3)c/c(=N\c3ccccc3NC(=O)CCN)c2c1,CDK17 with cyclin Y,binding,,,1 µM,remaining binding,100%
Cc1ccc(NC(=O)c2ccnc(C(F)(F)F)c2)cc1-c1cc(OCCO)nc(N2CCOCC2)c1,CDK17,binding,,competition with immobilised ligand,1 µM,remaining binding,98%
CO[C@@H]1[C@H](N(C)C(=O)c2ccccc2)C[C@H]2O[C@]1(C)n1c3ccccc3c3c4c(c5c6ccccc6n2c5c31)C(=O)NC4,CDK17,enzyme activity,inhibitor,,1 µM,inhibition,0%
CCCCC(=O)Nc1ccc(-c2ccc3ncn(CCC)c(=O)c3c2)cn1,CDK17,binding,,competition with immobilised ligand,0.5 µM,remaining binding,100%
CC#CC(=O)N1CCC[C@H]1c1nc(-c2ccc(C(=O)Nc3ccccn3)cc2)c2c(N)nccn12,CDK17,enzyme activity,inhibitor,,1 µM,inhibition,0%
Cc1cc(O)c(-c2ccc([C@@H](C)CN(C)C)cc2)c2c1[nH]c(=O)c1sccc12,CDK17,enzyme activity,inhibitor,,0.1 µM,inhibition,2.42%
